Active and inactive are the calls of the source. No cut-off for these calls is given here.

In series [1] the test system is HT-22. As to the kind of experiment: Cytotoxicity against mouse HT22 cells up to 100 uM after 24 hrs by LDH-release assay. To be noted: ht-22, 24 h. It counts as cell-based. The procedure, abridged:
(§1)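 HT22 cells exposed to compound alone, without glutamate (cytotoxicity tested up to 100 µM). Cell injury is read as lactate dehydrogenase released into the culture medium, measured with a cytotoxicity detection kit. LDH from control cultures is set at 100%.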

The test system of series [2] is HT-22. Put plainly: Neuroprotective activity against glutamate-induced neuronal cell death in mouse HT22 cells at 25 to 50 uM after 24 hrs by LDH-release assay relative to control. The series is classed as functional. The gist of the method:
(§2)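 HT22 cells exposed to 10 mM glutamate together with compound at 25 or 50 µM for 24 h. Cell death read as LDH released into the culture medium (cytotoxicity detection kit). Control is LDH release from cells incubated without glutamate, set at 100%.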

The subject of series [3] is HT-22. Put plainly: Neuroprotective activity against glutamate-induced neuronal cell death in mouse HT22 cells at 25 uM after 24 hrs by LDH-release assay relative to control. It counts as functional. The gist of the method:
as §2

Series [4] deals with HT-22. As to the kind of experiment: Cytotoxicity against mouse HT22 cells after 24 hrs in absence of glutamate by LDH-release assay relative to control. To be noted: ht-22, 24 h. The series is classed as ADME, cell-based. The gist of the method:
as §1

For series [5], the system named is HT-22. As to the kind of experiment: Neuroprotective activity against glutamate-induced neuronal cell death in mouse HT22 cells after 24 hrs by LDH-release assay. The series is classed as functional, cell-based. To be noted: HT-22, 24 h. The procedure, abridged: (§3)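 HT22 cells co-incubated 24 h with 10 mM glutamate plus compound at 0, 1.0, 2.5, 5.0, 10 or 25 µM. Cell death is read as LDH released into the medium. Control-culture LDH is set at 100%. IC50 values were estimated from this low-dose series; for some compounds, approximate IC50s were corrected by subtracting suppression of basal, glutamate-independent death.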

The subject of series [6] is HT-22. As to the kind of experiment: Neuroprotective activity against glutamate-induced neuronal cell death in mouse HT22 cells at 2.5 to 5 uM after 24 hrs by LDH-release assay relative to control. The series is classed as functional, cell-based. The procedure, abridged:
as §3

Series [7] deals with HT-22. As to the kind of experiment: Neuroprotective activity against glutamate-induced neuronal cell death in mouse HT22 cells at 1 to 25 uM after 24 hrs by LDH-release assay relative to control. The series is classed as functional, cell-based. The gist of the method: as §3
Series [8] relates to HT-22. Put plainly: Neuroprotective activity against glutamate-induced neuronal cell death in mouse HT22 cells at 2.5 to 10 uM after 24 hrs by LDH-release assay relative to control. The series is classed as functional, cell-based. The gist of the method: as §3
Series [9] concerns HT-22. Put plainly: Neuroprotective activity against glutamate-induced neuronal cell death in mouse HT22 cells at 1 to 10 uM after 24 hrs by LDH-release assay relative to control. The series is classed as functional, cell-based. The procedure, abridged: as §3
Series [10] has as its system HT-22. As to the kind of experiment: Neuroprotective activity against glutamate-induced neuronal cell death in mouse HT22 cells at 50 uM after 24 hrs by LDH-release assay relative to control. It counts as functional, cell-based. The procedure, abridged:
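HT22 cells treated 24 h with 10 mM glutamate and compound at 0, 25 or 50 µM. Cell death is read as lactate dehydrogenase released into the culture medium, measured with a cytotoxicity detection kit. LDH of control cultures is set at 100%.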

On to `CN(C)c1ccc(CCCC2C(=O)Nc3ccc(C(F)(F)F)cc32)cc1` (centres undefined), for which, in the series with HT-22 [1], the Activity entry is on record as “Non-Toxic”.
As for `CN(C)c1ccc(C(C)(C)CC2C(=O)Nc3ccccc32)cc1` (racemic), in the series on HT-22 [1], the Activity entry is recorded as “Non-Toxic”.
For `COc1ccc2c(c1)C(C)(CCOc1ccc(N(C)C)cc1)C(=O)N2` (racemic), the outcome in the series on HT-22 [2] was Active. For the same compound, the Activity result with HT-22 [1] was “Non-Toxic”.
As for `COc1ccc2c(c1)C(C)(CCCc1ccc(N(C)C)cc1)C(=O)N2` (racemic) [listing 1 of 2 here], the Activity result in the series with HT-22 [1] is given as “Non-Toxic”.
Take `O=C1O[C@H]([C@@H](O)CO)C(O)=C1O` [ASCORBIC ACID]: the Activity with HT-22 [3] is 50%.
`CN(C)c1ccc(CCCC2(C)C(=O)Nc3ccccc32)cc1` (racemic): the Activity result in the series with HT-22 [4] is “Non-Toxic”; in the series with HT-22 [2], >100%; with HT-22 [1] it was “Non-Toxic”.
For `CN(C)c1cccc(CCCC2C(=O)Nc3ccccc32)c1` (racemic), the Activity result was “Non-Toxic” in the series on HT-22 [4], >100% with HT-22 [2] and “Non-Toxic” in the series with HT-22 [1].
Turning to `CCN(CC)c1ccc(CCCC2C(=O)Nc3ccccc32)cc1` (racemic), the Activity result was “Non-Toxic” with HT-22 [4], >100% in the series with HT-22 [2] and “Non-Toxic” with HT-22 [1].
Regarding `CN(CCCCCC1C(=O)Nc2ccccc21)c1ccccc1` (racemic), in the series on HT-22 [2], the result was Active. In the series with HT-22 [1], the Activity result is listed as “Non-Toxic”.
One may read the IC50 as the point on the concentration scale where inhibition reaches its midpoint. A high value points to weaker potency in that assay. As to `CN(C)c1ccc(CCCC2(C)C(=O)Nc3ccc(O)cc32)cc1` (racemic), the Activity result is “Non-Toxic” in the series with HT-22 [4], >100% with HT-22 [2] and “Non-Toxic” with HT-22 [1]. In the series with HT-22 [5], half-maximal inhibition (IC50) required 1.9 µM. Moreover, in the series on HT-22 [6], the outcome was Active.
For the compound `COc1ccc2c(c1)C(C)(CCCc1ccc(N(C)C)cc1)C(=O)N2` (stereo in doubt; 8b), the outcome in the series on HT-22 [2] was Active.
With `CN(C)c1ccc(CCCCC2C(=O)Nc3ccccc32)cc1` (racemic), the result in the series on HT-22 [2] was Active. The Activity result with HT-22 [1] is reported as “Non-Toxic”.
With `COc1ccc2c(c1)C(C)(CCCc1ccc(N(C)C)cc1)C(=O)N2` (stereo in doubt; 8a), in the series on HT-22 [2], the result was Active.
With `COc1ccc2c(c1)C(C)(CCCc1ccc(N(C)C)cc1)C(=O)N2CC(=O)O` (racemic), the outcome in the series on HT-22 [2] was inactive. The Activity result in the series on HT-22 [1] is recorded as “Non-Toxic”.
As to `CN(C)c1ccc(CC2C(=O)Nc3ccccc32)cc1` (racemic), half-maximal inhibition with HT-22 [5] (IC50) required 7.1 µM. The result in the series with HT-22 [7] and with HT-22 [2] was Active. Also, the Activity result with HT-22 [1] is recorded as “Non-Toxic”.
As for `COc1ccc2c(c1)C(C)(CCCc1ccc(N(C)C)cc1)C(=O)N2` (racemic) [listing 2 of 2 here], the outcome in the series on HT-22 [2] was Active.
In turn, `CN(C)c1ccc(CCCC2C(=O)Nc3ccccc32)cc1` (racemic) came in with an IC50 in the series on HT-22 [5] of 5.5 µM. In addition, the outcome in the series with HT-22 [2] and in the series with HT-22 [8] was Active. Further, in the series with HT-22 [1], the Activity result is recorded as “Non-Toxic”.
For the compound `CN(C)c1ccc(CCCC2(C)C(=O)Nc3ccc(F)cc32)cc1` (racemic), the results for the Activity entry in the series with HT-22 [4], with HT-22 [2] and in the series with HT-22 [1] were “Non-Toxic”, >100% and “Non-Toxic”, respectively. In the series on HT-22 [5], this compound yielded an IC50 of 1.2 µM. Moreover, the outcome in the series with HT-22 [9] was Active.
On to `COc1ccc(N2C(=O)C(C)(CCCc3ccc(N(C)C)cc3)c3ccccc32)cc1` (centres undefined), for which the Activity entry with HT-22 [1] was “Non-Toxic”.
As for `CN(C)CCCCCCCC1(C)C(=O)Nc2ccccc21` (centres undefined), in the series with HT-22 [2], the result was inactive. Besides, the Activity entry with HT-22 [1] is listed as “Non-Toxic”.
With `CN(C)c1ccc(CCCC2C(=O)N(C)c3ccccc32)cc1` (racemic), the Activity result was “Non-Toxic” in the series with HT-22 [4], >100% in the series with HT-22 [2] and “Non-Toxic” in the series on HT-22 [1].
Turning to `COc1ccc2c(c1)C(C)(CCCc1ccc(N(C)C)cc1)C(=O)N2CC(=O)N(C)C` (centres undefined), in the series on HT-22 [1], the Activity result is on record as “Non-Toxic”.
As for `COCCOc1ccc2c(c1)C(C)(CCCc1ccc(N(C)C)cc1)C(=O)N2` (centres undefined), the Activity entry in the series on HT-22 [1] is “Non-Toxic”.
As for `CN(C)c1ccc(C(=O)NCCC2C(=O)Nc3ccccc32)cc1` (racemic), the result with HT-22 [2] was inactive. In addition, the Activity result in the series with HT-22 [1] was “Non-Toxic”.
Regarding `CN(Cc1ccccc1)c1ccc(CCCC2(C)C(=O)Nc3ccccc32)cc1` (racemic), the result with HT-22 [2] was Active. In addition, the Activity result with HT-22 [1] is reported as “Non-Toxic”.
`CN(C)c1ccc(CCC2C(=O)Nc3ccccc32)cc1` (racemic): the result with HT-22 [10] was Active. In addition, in the series on HT-22 [3], the outcome was inactive. Further, the Activity result with HT-22 [1] was “Non-Toxic”.
For `COc1ccc2c(c1)C1(CCN(c3ccccc3)CC1)C(=O)N2`, the outcome with HT-22 [2] was inactive. The Activity entry in the series with HT-22 [1] is reported as “Non-Toxic”.

For the origin of these results see ChEMBL document CHEMBL4043176, “Synthesis of 3-[4-(dimethylamino)phenyl]alkyl-2-oxindole derivatives and their effects on neuronal cell death” (Bioorg Med Chem Lett, 2017).
